In ChEMBL document CHEMBL4390654, “Microwave-assisted solid-phase synthesis of antisense acpP peptide nucleic acid-peptide conjugates active against colistin- and tigecycline-resistant E. coli and K. pneumoniae” (Eur J Med Chem, 2019) one finds MIC data, which are given here for eight compounds.

Type in all cases: functional
Assay [1] deals with Escherichia coli. Description: Antibacterial activity against multi-drug resistant Escherichia coli NMI 3548/14 assessed as reduction in microbial growth incubated for 20 hrs. The essentials:
(§1)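 Broth microdilution MIC (modified Hancock protocol) in non-binding polystyrene plates. Inoculum ~2 × 10^5 CFU/mL in Mueller-Hinton broth with Mg²⁺ and Ca²⁺ at 4 mg/L each. Compounds dissolved in water, diluted in 0.01% acetic acid/0.2% BSA (final), added as 10× stocks. Covered plates incubated 20 h at 35 °C (± 2 °C) with 220 rpm circular shaking before MIC read.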

Assay [2] concerns Escherichia coli. Kind of assay: Antibacterial activity against multi-drug resistant Escherichia coli NMI 3898/15 assessed as reduction in microbial growth incubated for 20 hrs. Particulars: NMI 3898/15, 20 h. The essentials: as §1
Assay [3] concerns Klebsiella pneumoniae. Kind of assay: Antibacterial activity against multi-drug resistant Klebsiella pneumoniae NMI 3081/09 assessed as reduction in microbial growth incubated for 20 hrs. The essentials:
as §1

Assay [4] concerns Klebsiella pneumoniae. Description: Antibacterial activity against multi-drug resistant Klebsiella pneumoniae NMI 2697/14 assessed as reduction in microbial growth incubated for 20 hrs. The essentials:
as §1

Regarding `C[C@@H](O)[C@H]1C(=O)N2C(C(=O)O)=C(S[C@@H]3CN[C@H](C(=O)N(C)C)C3)[C@H](C)[C@H]12` [MEROPENEM], the MIC was 0.5 µg/mL in assay [1] (NMI 3548/14, 20 h); 0.125 µg/mL in assay [2]; above 32 µg/mL in assay [3] (NMI 3081/09, 20 h); 1 µg/mL in assay [4] (NMI 2697/14, 20 h).
Taken in the same sequence, the figures for `C[C@H]1[C@H](NC(=O)/C(=N\OC(C)(C)C(=O)O)c2csc(N)n2)C(=O)N1S(=O)(=O)O` [AZTREONAM] were above 16 µg/mL, 8 µg/mL, above 256 µg/mL and 16 µg/mL.
Turning to `CN(C)[C@@H]1C(O)=C(C(N)=O)C(=O)[C@@]2(O)C(O)=C3C(=O)c4c(O)cccc4[C@@](C)(O)[C@H]3C[C@@H]12` [TETRACYCLINE], the MIC was 8 µg/mL in assay [1] (NMI 3548/14, 20 h); 64 µg/mL in assay [2]; above 256 µg/mL in assay [3] (NMI 3081/09, 20 h); 16 µg/mL in assay [4] (NMI 2697/14, 20 h).
Turning to `O=C(O)c1cn(C2CC2)c2cc(N3CCNCC3)c(F)cc2c1=O` [CIPROFLOXACIN], the MIC was above 32 µg/mL in assay [2]; above 32 µg/mL in assay [3] (NMI 3081/09, 20 h); 2 µg/mL in assay [4] (NMI 2697/14, 20 h).
For the compound `CO/N=C(\C(=O)N[C@@H]1C(=O)N2C(C(=O)O)=C(COC(C)=O)CS[C@H]12)c1csc(N)n1` [CEFOTAXIME], the MIC in assay [1] (NMI 3548/14, 20 h) is 16 µg/mL; in assay [2], 16 µg/mL; in assay [3] (NMI 3081/09, 20 h), above 32 µg/mL; in assay [4] (NMI 2697/14, 20 h) it was above 32 µg/mL.
Turning to `NCC[C@H](O)C(=O)N[C@@H]1C[C@H](N)[C@@H](O[C@H]2O[C@H](CN)[C@@H](O)[C@H](O)[C@H]2O)[C@H](O)[C@H]1O[C@H]1O[C@H](CO)[C@@H](O)[C@H](N)[C@H]1O` [AMIKACIN], the MIC worked out at 8 µg/mL in assay [1] (NMI 3548/14, 20 h); 2 µg/mL in assay [2]; 16 µg/mL in assay [3] (NMI 3081/09, 20 h); 32 µg/mL in assay [4] (NMI 2697/14, 20 h).
GENTAMICIN: the MIC in assay [1] was 2 µg/mL; in assay [3], 2 µg/mL; in assay [4], above 64 µg/mL.
In the case of `CCN1CCN(C(=O)N[C@@H](C(=O)N[C@@H]2C(=O)N3[C@@H]2SC(C)(C)[C@@H]3C(=O)O)c2ccccc2)C(=O)C1=O` [PIPERACILLIN], the MIC in assay [1] (NMI 3548/14, 20 h) is 8 µg/mL; in assay [2] it was above 256 µg/mL; in assay [3] (NMI 3081/09, 20 h), above 256 µg/mL; in assay [4] (NMI 2697/14, 20 h), above 256 µg/mL.

By MIC is commonly meant the smallest concentration in the dilution series that meets the test's criterion for growth inhibition.
